Among the data in BindingDB's records for doi:10.1021/jm9600205 (National Institute of Diabetes, 1996) are Ki values, retold here.

For this assay, the target named is Adenosine receptor A2a (Rattus norvegicus, UniProt P30543). The assay is described as follows: Displacement of [3H]-CGS- 21680 binding to Adenosine A2A receptor in rat striatal membranes. The method in brief: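 Adenosine deaminase (3 units/mL) present during preparation, 30 min preincubation at 30 °C and incubation. At least five competitor concentrations over 3 orders of magnitude.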
(Loss of bound radioactivity is the signal in a displacement assay; it reports binding, not function.)

Adenosine receptor A2a, sequence (P30543 whole entry): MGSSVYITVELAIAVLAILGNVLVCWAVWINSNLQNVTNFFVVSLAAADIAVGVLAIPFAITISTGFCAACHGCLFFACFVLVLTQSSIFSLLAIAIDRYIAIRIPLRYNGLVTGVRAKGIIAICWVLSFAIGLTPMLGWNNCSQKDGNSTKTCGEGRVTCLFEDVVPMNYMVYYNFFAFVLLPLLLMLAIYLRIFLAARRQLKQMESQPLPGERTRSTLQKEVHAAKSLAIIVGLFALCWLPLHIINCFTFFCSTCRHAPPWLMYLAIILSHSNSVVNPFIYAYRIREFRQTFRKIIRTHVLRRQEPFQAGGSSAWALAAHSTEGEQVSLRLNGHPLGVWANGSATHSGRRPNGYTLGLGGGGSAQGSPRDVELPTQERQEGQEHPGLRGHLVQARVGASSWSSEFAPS

Take `CCOC(=O)C1=C(c2ccccc2)N=C(C)C(C(=O)OCC)C1C` (configuration not stated) [2,4-Dimethyl-6-phenyl-1,4-dihydro-pyridine-3,5-dicarboxylic acid diethyl ester]: the affinity corresponds to a Ki of 35.9 µM. This counts as double-digit micromolar. The result for `CCOC(=O)C1=C(C)N=C(C)C(C(=O)OC)C1C` (configuration not stated) [2,4,6-Trimethyl-1,4-dihydro-pyridine-3,5-dicarboxylic acid 3-ethyl ester 5-methyl ester] reads 46.1 µM.
